High-throughput results deposited in PubChem by several laboratories.
Most compounds without a hit are left out; they make up all but 2.1% or so of the library.
VIM-2 inh = inhibitors of Pseudomonas aeruginosa VIM-2 metallo-beta-lactamase; purified VIM-2, nitrocefin hydrolysis, epi-absorbance fluorescence; inhibition, % at 5.6 µM; 290,000 compounds, 0.89% hits; AID 1527;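 active = inhibition above the mean of all tested compounds plus 3 SD, cutoff set per screening run, cut at about 7.5% in these data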;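 also: red hydrolysis product quenches plate fluorescence so inhibitors raise well fluorescence; 0% = enzyme with DMSO and 100% = DMSO without enzyme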
IMP-1 inh = inhibitors of Pseudomonas aeruginosa IMP-1 metallo-beta-lactamase. purified IMP-1, nitrocefin hydrolysis, epi-absorbance fluorescence. inhibition, % at 5.6 µM. 290,000 compounds, 0.45% hits. AID 1556;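 active = inhibition above the mean plus 3 SD of all compounds in the same screening run, cut at about 4.5% in these data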;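 also: 0% = IMP-1 with DMSO and 100% = DMSO wells lacking enzyme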
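system = purified recombinant IMP-1 beta-lactamase | amount = 0.2 nM IMP-1, as dispensed | medium = HEPES buffer pH 7.1 with ZnSO4 and Brij 35 | times = 25 °C, 15 min preincubation, 25 min reaction | detection = plate fluorescence quenching by hydrolysis product, ex 480/em 530 nm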
HCV NS3 hel inh = HCV NS3 helicase inhibition | NS3 helicase DNA unwinding, Cy5 molecular beacon fluorescence | inhibition, % at 10.9 µM | 290,000 compounds, 0.56% hits | AID 1800;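 active = inhibition above the mean of all tested compounds plus 3 SD, set per campaign, cut at about 35% in these data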;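 also: 0% = DMSO wells and 100% = thioflavine S control wells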
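assay system = NS3 helicase fragment of HCV | buffer or medium = MOPS pH 6.5, MgCl2, DTT, Tween20, BSA | timing = 60 min unwinding reaction at 25 °C after ATP addition | signal = Cy5 beacon fluorescence read at start and 1 h | read-out basis = % inhibition of unwinding | control set = low DMSO, high thioflavine S at 110 µM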
SUMO HTRF inh = blocks human SUMOylation mediated by UBC9; P63279; HTRF SUMOylation assay, SAE1/SAE2 + UBC9, in vitro; inhibition, % at 35 µM; 290,000 compounds, 0.36% hits; AID 2006; in the data active = inhibition above about 50%, passing the limit was not always enough
Target sequence (P63279 whole entry, looked up): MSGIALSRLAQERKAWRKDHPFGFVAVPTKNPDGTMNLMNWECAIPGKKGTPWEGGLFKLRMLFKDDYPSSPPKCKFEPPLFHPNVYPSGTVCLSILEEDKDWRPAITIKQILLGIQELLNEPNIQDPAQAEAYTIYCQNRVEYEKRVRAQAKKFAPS
FID counter = displaces DNA intercalator in HCV helicase counter-screen; DNA fluorescent intercalator displacement, fluorescence; inhibition, % at 7.9 µM; 290,000 compounds, 0.17% hits; AID 1845; in the data active = inhibition above about 37%;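 also: 0% = vehicle and 100% = reference compound; higher means more ethidium bromide displaced from hairpin DNA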
* hit, by the source's call; ? = inconclusive; · = not tested or not shown.

SMILES	VIM-2 inh	IMP-1 inh	HCV NS3 hel inh	SUMO HTRF inh	FID counter
COc1ccc(-n2c(N)c(C(=O)NCc3ccco3)c3nc4ccccc4nc32)cc1	-1	-3	20	29	-14
Cc1ccc(N=Cc2c(C)[nH]n(-c3nc4ccccc4[nH]3)c2=O)cc1	-1	5.0*	6	-10	-1
CC1(C)Cc2c(cnn2-c2ccc(F)cc2)C(NC(=O)c2ccc(=O)oc2)C1 (stereo not given)	-3	-3	-1	1	-33
COc1ccc(CNC(=O)C2CC(C)=CCC2C(=O)O)cc1 (stereo not given)	-1	-4	1	18	-4
O=C(C1=NN[C@@H]2C(=O)N(c3cccc(F)c3)C(=O)[C@H]12)C(c1ccccc1)c1ccccc1	-3	5.2*	26	-7	-35
Cc1ccc(C)c(N2CCN(C(=S)Nc3ccc4nc(N5CCOCC5)cc(C)c4c3)CC2)c1	-5	-2	-17	3	4
Oc1c(C=Nc2cccc3cccnc23)sc2ccccc12	9.7*	-2	7	-15	-8
CCN(CC(=O)Nc1ccc(NC(C)=O)cc1)CC(=O)Nc1cccc(Cl)c1	-3	-2	-8	-7	-20
CC1Oc2ccccc2N(CC(=O)N2CCCCCC2)C1=O (stereo not given)	4	2	14	6	-13
COC(=O)c1ccc(=O)c2nc3/c(=C/O)c(O)cc(=O)c3[nH]c12	18*	3	18	?	-6
CCOC(=O)c1c(-c2ccccc2)oc2ccc(OC(C)C(=O)O)cc12 (stereo not given)	-1	-3	10	55*	-25
Cc1cccc(N2CSC3=C(C#N)C(c4ccc(C)o4)CC(=O)N3C2)c1 (stereo not given)	-1	-2	20	78*	-18
Cc1cc(CN(C)C(=O)c2cc(COc3ccc4ncccc4c3)on2)on1	-3	-3	6	14	-18
Cc1ccc(-n2[nH]c(C)c(C=Nc3ccc4[nH]c(=O)[nH]c4c3)c2=O)cc1	2	0	17	13	-7
Cc1cc(C)n2nc(C(=O)Nc3ccc4c(c3)OCO4)cc2n1	1	4.7*	-4	21	-9
CCOC(=O)c1c(C)oc2c(CN3CCN(C)CC3)c(Br)c(OC)c(O)c12	10*	-2	-8	2	9
Cc1ccc(C)c(N2CCN(C(=S)Nc3ccc4nc(N5CCN(C)CC5)cc(C)c4c3)CC2)c1	-3	-3	-72	-12	47*
CCN(CC)S(=O)(=O)c1ccc(OC)c(NC(=S)Nc2ccc(C)c(C)c2)c1	-4	-2	0	-9	-3
CCn1c2ccc(F)cc2c2nnc(SCCN3CCCCC3)nc21	10*	-3	8	19	2
CCCCCc1ccc(OCCCC[n+]2cccc(C)c2)c(CCCCC)c1	1	-2	-37	-5	41*
Cc1ccc(-c2c(NCCc3ccccc3)c(=O)c2=O)cc1	-1	5.3*	-2	9	-5
Cc1c(OCC(=O)N2CCC(C(=O)O)CC2)ccc2c3c(c(=O)oc12)CCC3	9.9*	-3	13	-4	-30
COC(=O)c1cc(N=CC2=C(O)CC(C)(C)CC2=O)cc(C(=O)OC)c1	-7	-3	3	18	-16
CCn1cc([N+](=O)[O-])c(C(=O)Nc2ccn(Cc3ccccc3)n2)n1	12*	-3	3	1	-7
CCC(C)NS(=O)(=O)c1ccc(F)c(C(=O)Nc2c(F)cc(F)cc2Br)c1 (stereo not given)	0	0	11	-5	-19
SMILES	VIM-2 inh	IMP-1 inh	HCV NS3 hel inh	SUMO HTRF inh	FID counter
CC(=O)COc1ccc2oc(=O)cc(-c3cc4ccccc4o3)c2c1	8.3*	-2	13	18	-30
CCC1(c2ccc(F)cc2)NC(=O)N(CC(=O)Nc2ccc(S(N)(=O)=O)cc2)C1=O (stereo not given)	-2	-1	5	-8	1
Cc1c(OCC(=O)NC(Cc2ccc(Cl)cc2)C(=O)O)ccc2c3c(c(=O)oc12)CCC3 (stereo not given)	6	-1	29	-5	4
COc1ccccc1-c1nc2s/c(=C\c3cccs3)c(=O)n2n1	0	-2	9	0	-25
Cc1c(N2C(=O)c3ccc4c5c(ccc(c35)C2=O)CC4)c(=O)n(-c2ccccc2)n1C	3	-3	15	56*	-4
CC(O)CNc1nc(NCc2ccccc2)c2cnn(C)c2n1 (stereo not given)	-2	0	0	5	-22
O=C(c1ccccc1)c1ccc(O)cc1O	7	12*	18	-2	1
CC1(C)C(C#N)=C(N)Oc2c1c(=O)oc1ccccc21	1	4.9*	5	-31	-6
Nc1c(/C=C2/C=CC(=O)C(O)=C2)c(=O)nc2sc(CC(=O)N3CCCCC3)nn12	11*	-6	30	25	-31
Cc1ccc(C(=O)NC2CCN(S(=O)(=O)c3ccccc3F)CC2)cc1	-2	-2	-8	4	-19
COc1c(C)oc2cc(O)ccc2c1=O	-1	-3	2	50*	-4
O=C(Cn1c(=O)oc2cc(S(=O)(=O)N3CCCC3)ccc21)NCc1ccc(F)cc1	7.9*	-5	-4	-4	-14
CCCNC(=O)c1ccc2c(=O)c(O)c(-c3ccsc3)[nH]c2c1	·	·	·	53*	·
Cc1ccc(S(=O)(=O)N2CCCOC2CNC(=O)C(=O)NCCCn2ccnc2)cc1 (stereo not given)	-2	-1	-12	22	3
O=c1oc2c(CN3CCOCC3)c(O)c(Cl)cc2c2c1CCCC2	2	5.3*	19	43	-7
COc1cccc(-c2cc(C(F)(F)F)nc(-n3cc(C)cn3)n2)c1	5	-3	-3	19	-21
COCC(=O)N1CCC(Oc2ccc(C(=O)N3CCSCC3)cc2)CC1	-3	-3	7	18	-14
Cc1ccc(S(=O)(=O)N2CCOCC2)cc1C(=O)O	-5	-4	4	9	1
Cc1cc(Nc2ccc(F)cc2)n2nc(C)nc2n1	9.7*	2	1	22	-2
CCCCn1c(=O)[nH]c2nc3cc(NC(C)=O)ccc3nc2c1=O	2	-1	25	39	-1
N#Cc1c(-c2ccc(F)cc2)ccnc1N1CCOCC1	-4	-3	2	5	-9
CCOc1ccc(CCNC(=O)c2nnc(CS(=O)(=O)c3ccccc3)o2)cc1OCC	-2	-3	-3	-8	-36
OCC[C@@H]1C[C@@H](O)[C@H](O)[C@@]2(Cc3ccccc3O2)O1	-2	-4	-3	20	-5
Nc1c(C(=O)NCc2ccco2)c2nc3ccccc3nc2n1CCc1ccc(F)cc1	-2	-2	6	100*	-14
O=C(Nc1nnc(-c2ccccc2SCc2ccccc2)s1)Nc1ccccc1F	2	-2	2	70*	-1
CC(C)CSc1nnc2c3ccccc3n(C)c2n1	7	-2	9	4	-22
COCC(N)(c1ccccc1)c1nc2ccccc2n1C (stereo not given)	9.0*	-3	3	-7	-8
